Tb hexokinase: Trypanosoma brucei hexokinase 1 inhibitors, primary screen, biochemical, G6PDH-coupled NADH absorbance, MLSCN library; 0.11% of 220,000 active; hexokinase 1 [Trypanosoma brucei]; AID 1430, 2008; recombinant TbHK1, G6PDH-coupled NADH A340; inhibition, % at 10 µM;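 active means inhibition of 50% or more in the single-dose primary screen; inactive means inhibition below 50%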
S1P4 agonist: S1P4 receptor agonists, primary screen, cell-based; 0.35% of 220,000 active; Sphingosine 1-phosphate receptor 4 (Homo sapiens), O95977; S1P4-expressing cell line, agonist reporter assay; activation, % at 4.98 µM; AID 1509, 2009; in the data active means activation above about 11%;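 further: 0% = DMSO vehicle and 100% = reference agonist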
Target sequence (O95977 whole entry, looked up): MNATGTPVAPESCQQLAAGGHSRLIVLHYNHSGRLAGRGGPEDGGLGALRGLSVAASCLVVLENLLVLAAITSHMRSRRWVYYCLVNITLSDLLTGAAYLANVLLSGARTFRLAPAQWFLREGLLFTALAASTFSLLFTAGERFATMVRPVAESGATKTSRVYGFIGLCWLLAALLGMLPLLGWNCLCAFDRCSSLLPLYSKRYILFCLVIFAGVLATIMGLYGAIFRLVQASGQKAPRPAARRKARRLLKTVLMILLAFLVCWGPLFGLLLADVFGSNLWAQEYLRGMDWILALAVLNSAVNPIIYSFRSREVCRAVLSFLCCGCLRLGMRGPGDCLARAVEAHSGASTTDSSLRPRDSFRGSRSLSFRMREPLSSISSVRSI
S1P3 antag: S1P3 receptor antagonists, primary screen, cell-based; Sphingosine 1-phosphate receptor 3 (Homo sapiens), Q99500; CHO S1P3 NFAT-BLA reporter, FRET fluorescence, antagonist mode; inhibition, % at 4.98 µM; 0.27% of 170,000 active; AID 485, 2006;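 active means inhibition above the plate cutoff, the mean inhibition of test wells on that plate plus 3 SD, cut at about 28% in these data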;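 further: cells challenged with S1P at its EC80 of 0.8 µM; blue over green emission ratio from cleaved BLA substrate after 4 h stimulation; 0% = S1P-stimulated wells and 100% = unstimulated DMSO-only wells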
Target sequence (Q99500 whole entry, looked up): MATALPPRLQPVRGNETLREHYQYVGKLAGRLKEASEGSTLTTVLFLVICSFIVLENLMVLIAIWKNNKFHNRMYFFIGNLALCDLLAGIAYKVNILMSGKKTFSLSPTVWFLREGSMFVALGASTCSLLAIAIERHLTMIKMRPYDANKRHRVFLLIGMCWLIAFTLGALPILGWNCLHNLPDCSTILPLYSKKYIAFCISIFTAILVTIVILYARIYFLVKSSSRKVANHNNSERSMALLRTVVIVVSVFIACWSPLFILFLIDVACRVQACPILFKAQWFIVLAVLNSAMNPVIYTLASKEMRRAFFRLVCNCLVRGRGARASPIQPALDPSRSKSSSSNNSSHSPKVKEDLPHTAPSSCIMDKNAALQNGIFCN
S1P4 antag: S1P4 receptor antagonists, primary screen, cell-based; inhibition, % at 4.98 µM; 0.26% of 220,000 active; Sphingosine 1-phosphate receptor 4 (Homo sapiens), O95977; S1P4-expressing cells, antagonist mode, reporter read-out; AID 1510, 2009; in the data active means inhibition above about 29%;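 further: 0% = wells stimulated with agonist and 100% = vehicle wells without agonist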
Biofilm kill mix: clotrimazole potentiators killing C. albicans biofilm, primary screen, 4-compound mixtures. AID 1242, 2008. C. albicans biofilm persisters + clotrimazole, fluorescence viability; primary screen in compound mixtures of four per well. inhibition, % at 7.6 µM. 0.02% of 120,000 active;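 active means inhibition above 30.3% in the primary screen of four-compound pools, then above 30% when the compound was retested; inconclusive means passed the primary limit but could not be retested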;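 further: compounds exposed to preformed 24 h biofilms for 48 h; 0% = untreated biofilm control and 100% = clotrimazole plus chlorhexidine kill blank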
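System: C. albicans CAF4-2 wild-type biofilms; Medium: RPMI/MOPS medium, pH 7.0; Reagent: Clotrimazole, 50 µg/mL; Times: biofilm formation 24 h, compound exposure 48 h, 37 °C; Detection: 2-h Alamar Blue fluorescence, 535/590 nm excitation/emission; Evaluation: percent inhibition of biofilm viability.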
Dynein transport: inhibitors of GR-EGFP nuclear translocation, primary screen, dynein cargo transport inhibitor project, imaging, high-content, 3617.4 mouse cells; test concentration mostly 20 µM; stimulated with dexamethasone, 1 µM; stronger effect = lower value; z-score, hits read low; 0.47% of 220,000 active;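 active means plate z-score of nuclear minus cytoplasmic receptor signal below a set negative limit, without overly bright fluorescence or cell loss, cut at about -3.5 in these data, passing the limit was not always enough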;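 further: z-score of nuclear minus cytoplasmic ring GR-EGFP intensity difference per well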
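Medium: Induction medium lacking tetracycline, stripped serum | Probe or stimulus: 1.0 µM final dexamethasone stimulus | Schedule: 48 h induction, then 1 h compound, then 30 min agonist, 37 °C | Signal: Automated 10x imaging of fixed Hoechst-stained cells | Evaluation: Per-cell GR-EGFP intensity, nucleus versus surrounding cytoplasmic ring, well-averaged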
Dynein confirm: dynein cargo transport inhibitors, GR-EGFP translocation, confirmation, imaging, high-content imaging, GR-EGFP cells | shares compounds with Dynein transport | 3617.4 GR-EGFP nuclear translocation imaging, dexamethasone-induced | calls only at 20 µM | 69% of 1,000 active | AID 463116, 2010;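 active means inhibition of receptor movement into the nucleus at or above a set limit in both runs, with normal cell brightness and cell count; inconclusive means limit reached in only one run, brightness and count normal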;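 further: dexamethasone at 1 µM final in well for 30 min; nuclear minus cytoplasmic GR-EGFP mean intensity difference in channel 2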
* hit, by the source's call; i = inactive; u = inconclusive; x = no result given; + = active, no number. Only some compounds are listed: those with a hit (about 1.3% of all), similar ones and a draw of the others.

SMILES	Tb hexokinase	S1P4 agonist	S1P3 antag	S1P4 antag	Biofilm kill mix	Dynein transport	Dynein confirm
CCOC(=O)C1(CCCc2ccccc2)CCN(C(=O)C2=C(C)OCCO2)CC1	-9.7	0.8	1.2	0.8	13.0	-3.54*	u
CC(=O)Nc1sc(/C(C#N)=C\c2cccc(Cl)c2)nc1-c1ccc(C)cc1	-10.0	0.5	23.8	-8.7	21.8	-5.87	i
O=C1CSC(=S)N1Cc1cccnc1	10.9	0.8	-11.3	-5.9	x	-4.65*	i
CCN(CC)c1ccc(/C=C2/SC(=O)N(C(C)C)C2=O)o1	-3.2	1.2	-1.7	8.2	17.6	-4.02	+
CC(C)Sc1nc2c(c(=O)[nH]c(=O)n2C)n1C	19.3	0.2	-23.4	-17.2	x	-0.792	x
O=C(CN(c1ccc(Br)cc1)S(=O)(=O)c1ccc(Cl)c([N+](=O)[O-])c1)NCCc1ccccc1	-3.7	-0.1	-0.2	-13.5	10.4	0.0285	x
Cc1ccc(NCc2n[nH]c(=S)n2-c2ccccc2)c(C)c1	1.0	1.2	5.0	-14.5	11.4	-0.16	x
CCCNC(=O)Cn1c(=O)/c(=C\c2ccc(-c3ccc([N+](=O)[O-])cc3)o2)s/c1=C\C(=O)C(C)(C)C	11.0	-0.1	-6.6	-5.1	8.6	-4.95	+
O=C(O)c1ccc(NC2=C/C(=N/S(=O)(=O)c3ccccc3)c3ccccc3C2=O)cc1	-12.8	2.2	18.2	-0.3	16.7	-4.23*	+
O=S(=O)(NCC1CCCO1)c1ccc(Cl)nc1 (stereo not given)	-10.2	-0.1	-19.7	8.4	19.1	0.519	x
CCN1CCN(C2=C(Cl)C(=O)N(Cc3ccccc3)C2=O)CC1	-1.1	0.2	x	-26.5	13.6	-4.74*	+
CN(C(=O)COc1ccc(S(=O)(=O)N2CCOCC2)cc1[N+](=O)[O-])C1CCS(=O)(=O)C1 (stereo not given)	-12.4	1.1	-3.5	-10.1	29.8	-0.0953	x
CCOc1ccc(-c2csc(/C(C#N)=C\c3ccc(O)c([N+](=O)[O-])c3)n2)cc1	15.9	0.9	0.2	-16.6	16.2	-0.496	x
CC(=O)c1cc(Cl)ccc1OC(=O)c1ccco1	6.3	0.8	-0.2	-4.4	x	-0.748	x
Cc1cc(Oc2ccc(-c3ccccc3)cc2)n2ncnc2n1	-1.9	-0.6	-8.2	-1.4	x	-4.7*	+
COc1ccc(/C=C/C(=O)c2ccccc2O)cc1	2.5	0.1	-18.8	23.2	9.3	-0.903	x
C/C=C(\CS(=O)(=O)c1ccccc1)S(=O)(=O)c1ccccc1	1.1	-1.3	-14.1	-5.1	x	-3.61*	u
CCOC(=O)C1CCCN(C(=O)Cn2sc3nc(C)cc(C)c3c2=O)C1 (stereo not given)	-16.8	-2.1	-3.1	-2.7	x	-4.08*	u
CC(C)(C)OC(=O)CC[C@@H](C(=O)N1CCN(C(=O)OC(C)(C)C)CC1)n1cc(C(Cc2ccc(O)cc2)NC(=O)OC(C)(C)C)nn1 (stereo not given in full)	-19.0	-0.5	8.0	14.6	20.3	-0.786	x
Cc1cc(C)n(-c2nc(NCCN(C)C)c3c4c(sc3n2)CCCC4)n1	-8.2	-1.4	-6.9	22.7	26.5	-4.58*	i
CC(C)CCn1c(=O)c2ccccc2n2c(CCl)nnc12	-0.5	0.3	-3.4	-6.5	13.7	-4.48*	+
Cc1cc(C)n(CC(O)COc2ccc(OCC(O)Cn3nc(C)cc3C)cc2)n1 (stereo not given)	1.7	0.7	x	3.1	x	-0.483	x
O=C(Oc1cccnc1)c1ccco1	3.1	3.2	x	9.1	x	0.242	x
Cc1ccc(/C=N/c2sc3c(c2C(N)=O)CCCC3)o1	-8.9	0.9	-18.0	-13.1	21.1	-0.414	x
O=C(CCl)N1N=C(c2ccco2)CC1c1cccs1 (stereo not given)	0.5	4.9	5.0	8.6	22.2	-4.3*	+
SMILES	Tb hexokinase	S1P4 agonist	S1P3 antag	S1P4 antag	Biofilm kill mix	Dynein transport	Dynein confirm
CCC1(C)OC(=O)N(CCCn2ccnc2C)C1(C)O (stereo not given)	-5.9	0.9	x	-20.0	x	-1.42	x
Cc1ccc(-c2csc(NC(=O)Cc3ccc(F)cc3)n2)o1	0.0	2.0	-3.6	12.8	1.4	-3.91*	i
O=c1cc(-c2c(F)c(F)c(F)c(F)c2F)oc2c(F)c(F)c(F)c(F)c12	2.3	-3.0	x	15.4	x	-8.24*	+
CCOC(=O)c1c(C)oc2c1c(C(c1ccncc1)N1CCOCC1)c(O)c1ccccc12 (stereo not given)	0.2	0.5	1.2	-15.4	x	-3.54*	i
CC(C)CCn1c(=O)c2ccccc2n2c(CN3CCCC3)nnc12	-5.2	0.3	3.1	-20.4	8.4	0.227	x
O=C(CN(c1cccc(C(F)(F)F)c1)S(=O)(=O)c1ccc(Cl)c([N+](=O)[O-])c1)NCc1ccccc1	34.1	0.5	-5.8	21.4	12.1	-5.54*	+
Cc1ccc(NC2=Nc3ccccc3N3C2=Nc2c(c(C)nn2-c2ccccc2)C3c2ccc(O)c(O)c2)cc1 (stereo not given)	-24.5	1.4	x	23.6	x	-0.608	x
CC(NCC(O)COCCC12CC3CC(CC(C3)C1)C2)c1ccccc1 (stereo not given)	15.7	-1.2	-3.9	18.0	11.1	-5.18*	i
CCOC(=O)c1c(-c2ccc(C)o2)csc1NC(=O)CN1CCN(CC)CC1	9.6	-0.7	-23.4	8.5	x	-2.11	x
O=S(=O)(NCc1c(Cl)cccc1Oc1ccccc1)c1ccc(F)cc1	-3.3	2.1	-8.1	-11.7	-2.8	0.166	x
COc1ccc(C(=O)CCN2CCN(c3ccccc3OC)CC2)cc1	1.0	4.6	-13.8	4.2	6.9	-4.39*	+
COc1cccc(F)c1C(C[N+](=O)[O-])c1c(N)n(C)c(=O)n(C)c1=O (stereo not given)	-17.5	-1.3	24.2	-7.1	16.6	-3.59*	+
CC1=CC(=Nc2c(C)n(C)n(-c3ccccc3)c2=O)C=C(C)C1=O	-6.8	1.4	-16.6	-2.6	16.8	-1.3	x
C=CCNC(=O)c1cc2c(=O)n3cc(C)ccc3nc2nc1NCC1CCCO1 (stereo not given)	-7.7	2.7	-9.5	-22.6	16.9	-0.448	x
CCOC(=O)C=C(C(=O)OCC)C(=O)OCC	-14.4	-1.1	4.2	-7.0	11.4	-4.25*	+
COC(=O)c1cc(=O)n(Cc2ccc3c(c2)OCO3)c(=Nc2ccc(F)cc2)s1	-5.6	3.4	x	-17.6	x	-3.33	x
COc1ccc(-c2cc(-c3ccccc3)c(C#N)c(S(C)(=O)=O)n2)cc1	-4.2	0.9	x	12.3	x	-1.62	x
O=C(O)c1ncn(Cc2ccc(Br)cc2)c1C(=O)O	6.3	-0.9	-2.6	-3.9	12.8	0.426	x
